Source: PubChem BioAssay
This is a sample that favours compounds with a hit; in the whole collection about 6.4% have one here.
WT yeast gro inh: growth inhibition of WT yeast, mitochondrial fusion screen | inhibition, % at 10 µM | mitochondrial fusion phenotypic screen, WT strain | 190,000 compounds, 2.1% hits; in the data active = inhibition above about 58%; tested in S. cerevisiae
MPTP inh: blocks calcium-induced mitochondrial swelling. 360,000 compounds, 1.4% hits. inhibition, % at 10 µM. isolated mouse mitochondria, Ca2+ swelling absorbance, 30 min;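 active = inhibition of 50% or more, scaled per plate between neutral and stimulator controls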;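 note: 0% = DMSO wells given calcium and 100% = 1 mM EGTA wells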
EBV gp42 block: EBV gp42 inhibition; Q1HVG2; Fluorescence polarization binding assay, mP read-out; inhibition, % (tested at 21.74 µM); 220,000 compounds, 0.42% hits; AID 1085; in the data active = inhibition above about 50%
Target sequence (Q1HVG2 whole entry, looked up): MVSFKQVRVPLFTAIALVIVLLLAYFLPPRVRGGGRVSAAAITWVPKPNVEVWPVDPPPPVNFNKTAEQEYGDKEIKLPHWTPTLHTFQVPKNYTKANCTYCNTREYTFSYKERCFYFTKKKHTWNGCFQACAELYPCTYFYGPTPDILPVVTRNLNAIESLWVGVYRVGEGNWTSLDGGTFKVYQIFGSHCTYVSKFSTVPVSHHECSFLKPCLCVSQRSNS
Tb MetRS inh: blocks T. brucei methionyl-tRNA synthetase activity; AID 624268; purified T. brucei MetRS, ATP depletion, Kinase-Glo luminescence; inhibition, % at 11.9 µM; 360,000 compounds, 0.4% hits;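 active = inhibition above a per-plate cutoff of the control wells' mean inhibition plus 3 SD, cut at about 5.5% in these data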;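 note: 0% = DMSO wells median and 100% = median of wells with control inhibitor compound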
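Test system – parasite MetRS enzyme · Reagent – substrates ATP, L-methionine and bulk Escherichia coli tRNA · Doses – 11.9 µM compound single dose, 0.9% DMSO · Times – 15 min enzyme-compound preincubation, 2 h reaction, 10 min detection, 25 °C · Signal – Kinase-Glo luminescence, ATP depletion format · Controls – DMSO-only wells as low control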
CHOP inhibitor: blocks CHOP induction under ER stress; CHO-K1 CHOP-promoter luciferase, tunicamycin-induced, 15-18 h; inhibition, % at 10 µM; 220,000 compounds, 3.8% hits; AID 2732;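 active = compounds that reduced the stress-induced luciferase reporter signal by more than about 70% of percent inhibition, limit read from the data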;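 note: 0% = tunicamycin plus vehicle and 100% = wells without tunicamycin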
NR3A LBD binder: modulators (binders) of human NR3A ligand-binding domain; NR3A LBD differential scanning fluorimetry, Tm shift; 0% = protein alone, 100% = glycine-bound protein; Tm shift relative to glycine control, % at 25 µM; 340,000 compounds, 2.5% hits; AID 1259313;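 active = melting temperature shift of at least 10% of the positive control shift, at one fixed dose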
An asterisk follows results filed as active; x = not tested or not shown.

SMILES	WT yeast gro inh	MPTP inh	EBV gp42 block	Tb MetRS inh	CHOP inhibitor	NR3A LBD binder
Cc1cccc(N(CC(=O)NC(C)(C)C)C(=O)CS(=O)CC(=O)Nc2ccc3c(c2)OCO3)c1 (configuration not stated)	-5	-1	8	0	-8	1
O=C(Nc1ccc(NC(=O)c2cc3ccccc3o2)cc1)c1ccc2c(c1)OCCO2	9	0	-2	-1	72*	21*
CC(=O)Nc1ccc(S(=O)(=O)N(C)c2ccccc2)cc1	-1	1	-4	0	7	0
COCCNC(=O)/C(C#N)=c1\s/c(=C\c2ccccc2OC(F)F)c(=O)n1Cc1ccccc1	5	x	-51	x	95*	x
CC(C)C[C@H](NC(=O)N1CC(=O)Nc2ccccc21)C(=O)N[C@@H](C(=O)O)c1ccccc1	x	0	x	-1	x	-5
C[C@H](CO)N1C[C@H](C)[C@@H](CN(C)S(=O)(=O)c2ccc(F)cc2)Oc2c(NS(=O)(=O)c3ccc(F)cc3)cccc2C1=O	x	-1	x	-1	x	1
O=C(c1cc(COc2cccc(C(F)(F)F)c2)on1)N1CCCC1	x	1	x	0	x	x
Cc1ccc2c(c1)c(N=O)c(O)n2Cc1ccc(Cl)cc1	74*	4	9	-1	42	4
CC(C)N1CCc2c(sc(NC(=O)c3ccc4ccccc4c3)c2C(N)=O)C1	x	0	x	0	x	-5
COc1ccc(OCC(O)CNC(=O)c2ccc(OC)cc2)cc1 (configuration not stated)	14	1	-6	-1	6	31*
O=C(Nc1nnc(-c2ccc(Cl)cc2)o1)NC1CCCCC1	-3	1	2	0	42	-4
COc1cc(CNC(C)(C)CO)cc(Br)c1OCc1ccccc1	-8	6	7	0	-12	-1
COc1ccc(CCNC(=S)Nc2cc(C)cc(C)c2)cc1	59*	-1	5	-1	14	-2
COc1cc(OC)cc(C(=O)NCCC(c2ccccc2)c2ccccc2)c1	x	2	x	-2	x	-11
Cc1nnc(SCC(=O)N2CCC(Cc3ccccc3)CC2)n(N)c1=O	-22	2	-19	0	29	11*
COc1cc(/C=C/C(=O)Nc2nnc(CC(C)C)s2)cc(OC)c1OC	-9	4	-24	0	90*	0
CCOc1ccccc1-n1c(C)nc2cc(C(=O)O)ccc21	-18	-1	-11	-1	2	-1
CCN1CCCC1CNCc1ccccc1OCc1ccc(F)cc1 (configuration not stated)	3	1	-3	0	-5	-1
CN(C)c1ccc2nc3ccc(=[N+](C)C)cc-3sc2c1	33	48	-5	-1	42	-4
CCOC(=O)c1c(NC(=O)C2C3C=CC(C3)C2C(=O)O)sc2c1CCC(CC)C2 (configuration not stated)	11	5	11	-1	72*	-2
COc1ccc(-c2nc3n(c(=O)c2C#N)CCCS3)cc1	75*	-4	-11	0	-7	-2
COc1cc(C)c(CNc2cc(C)cc(C)c2)cc1C	-4	2	-5	0	52	20*
COc1ccc(CNC(=O)CCSCc2cccc(Cl)c2)c(OC)c1	9	2	-13	-1	18	0
O=[N+]([O-])c1cc(S(=O)(=O)Nc2ccccc2)ccc1NCc1ccccc1	58	3	-4	1	92*	9
O=C(CSc1nnc(-c2ccccc2)c(-c2ccccc2)n1)NCC1CCCO1 (configuration not stated)	x	-1	x	0	x	1
SMILES	WT yeast gro inh	MPTP inh	EBV gp42 block	Tb MetRS inh	CHOP inhibitor	NR3A LBD binder
Cc1ccc(N2CCN(C(=O)CNS(=O)(=O)c3ccc(Br)s3)CC2C)cc1 (configuration not stated)	14	-1	-6	-1	72*	-1
CCNC(=O)CC1C(=O)N(c2ccc(F)cc2)C(=S)N1CCc1ccncc1 (configuration not stated)	-5	-1	-17	-1	4	0
Cn1c(=O)c2[nH]c(-c3ccccc3)nc2n(C)c1=O	-3	x	-10	x	2	x
CN(C)C(=S)NC(=S)Nc1ccc2ccccc2c1	x	5	x	0	x	21*
Cc1cc2[nH]c(=O)cc(-c3ccccc3)n2n1	x	0	x	0	x	0
O=C(Nc1cccc(F)c1)c1cccc2c1C(=O)N(C1CCCCC1)C2	x	2	x	0	x	2
